# Measurements collected from several papers.
# Compare with care: the assays were run in different laboratories.
# Target: Mitogen-activated protein kinase 10 (MAPK10, Homo sapiens, UniProt P53779)
SMILES,test,setting,quantity,value
Clc1ccc(Nc2nnc(Cc3ccncc3)c3ccccc23)cc1,cell-free assay,0.5 µM,remaining signal,116%
CC(C)(C)c1nc(-c2cccc(NS(=O)(=O)c3c(F)cccc3F)c2F)c(-c2ccnc(N)n2)s1,"enzyme activity, inhibitor, radiometric",1 µM,remaining activity,118%
Cc1cnc(NC2CCOCC2)nc1-n1cnc(C(=O)NC(CN)c2cc(F)cc(Cl)c2)c1 (stereo not drawn),"enzyme activity, inhibitor, radiometric",1 µM,remaining activity,55%
O=C(NC[C@@H]1[C@H]2CN(C(=O)OCc3cc(C(F)(F)F)cc(C(F)(F)F)c3)C[C@@H]12)c1ccc2[nH]nnc2c1,"cell-free assay, competition with immobilised ligand",1 µM,remaining binding,90%
CN1CC(Oc2cnc(C#N)cc2-c2ccn3nc(NC(=O)C4CC4)cc3c2)C1,"enzyme activity, inhibitor",1 µM,inhibition,2%
c1ccc(N2CCN(Cc3nc4ccccc4[nH]3)CC2)nc1,"binding, competition with immobilised ligand",1 µM,remaining binding,100%
Cc1ccc(C(=O)Nc2ccc(CN3CCN(C)CC3)c(C(F)(F)F)c2)cc1C#Cc1cnc2cccnn12,"enzyme activity, inhibitor",23.5 nM,remaining activity,85%
COc1cc(-c2cc(-c3ccc(N4CCNCC4)cc3)cnc2C)cc(OC)c1OC,"enzyme activity, inhibitor",1 µM,inhibition,3%
COc1cc2ncnc(Nc3ccc(Oc4ccccc4)c(C)c3C)c2cc1OC,"enzyme activity, inhibitor",1 µM,inhibition,-1%
CNC(=O)Nc1ccc2c(c1)CC[C@@]21OC(=O)N(CC(=O)N(Cc2ccc(F)cc2)[C@@H](C)C(F)(F)F)C1=O,"cell-free assay, competition with immobilised ligand",1 µM,remaining binding,73%
Cc1ccc(C(=O)NCc2ccsc2)cc1C#Cc1cn(C(C)C)c2ncnc(N)c12,"enzyme activity, inhibitor",1 µM,activity vs control,84%
Cc1cc(NC(=O)c2cccc3cc(-c4cccc5[nH]nc(N)c45)ccc23)ccc1F,"enzyme activity, inhibitor",0.1 µM,activity vs control,102%
Nc1ncnc2occ(-c3ccc(NC(=O)Nc4cc(C(F)(F)F)ccc4F)cc3)c12,"cell-free assay, inhibitor",20 µM,remaining signal,1.3%
Nc1ncnc2c1ncn2[C@@H]1O[C@H](COP(=O)(O)OP(=O)(O)OP(=O)(O)O)[C@@H](O)[C@H]1O,"thermal stability, DSF",200 µM,ΔTm,2.73 °C
CS(=O)(=O)N1CCCC(NC(=O)[C@H](CCC2CCCCC2)NC(=O)c2ccc(CNc3ncnc4c3nnn4-c3ccccc3)cc2)C1 (stereo partly drawn),"cell-free assay, competition with immobilised ligand",0.1 µM,remaining binding,100%
FC(F)(F)Oc1cccc(-c2cnc3ccc(-c4ccncc4)nn23)c1,"enzyme activity, inhibitor, radiometric",1 µM,activity vs control,85%
COc1cc(Nc2cnc(C#N)c(O[C@H](C)CN(C)C)n2)ncc1-c1cnn(C)c1,"enzyme activity, inhibitor, radiometric",10 µM,remaining activity,97%
O=C(Nc1cccnn1)N1CCC(=Cc2cccc(Oc3ccc(C(F)(F)F)cn3)c2)CC1,"cell-free assay, competition with immobilised ligand",1 µM,remaining binding,100%
COc1cc(/C=C/C(=O)CC(=O)/C=C/c2ccc(O)c(OC)c2)ccc1O,"enzyme activity, inhibitor",1 µM,activity vs control,109%
O=C1Nc2ccc(Cl)cc2C1=Cc1cc(Cl)c(O)c(Cl)c1,cell-free assay,0.5 µM,remaining signal,98.8%
CN(C)CC#Cc1ccc(OCCCc2sc(N3CCc4cccc(C(=O)Nc5nc6ccccc6s5)c4C3)nc2C(=O)O)c(F)c1,"cell-free assay, competition with immobilised ligand",1 µM,remaining binding,71%
FC(F)c1nc2ccccc2n1-c1nc(N2CCOCC2)nc(N2CCOCC2)n1,"enzyme activity, inhibitor",10 µM,remaining activity,88%
C[C@@]1(Cc2ccc(C#N)cc2)C(=O)N(c2cc(Cl)cc(Cl)c2)c2ncc(C(=O)NC3(c4nc(C5CCC5)no4)CC3)n21,"cell-free assay, competition with immobilised ligand",1 µM,remaining binding,100%
CNC(=O)c1cc(Oc2ccc(NC(=O)Nc3ccc(Cl)c(C(F)(F)F)c3)cc2)ccn1,"enzyme activity, inhibitor",10 µM,inhibition,66%
